CHT block – inhibitors of human choline transporter CHT | 310,000 compounds, 0.86% hits | B-score at 10 µM | CHT-expressing cells, membrane potential dye, choline response; active compounds read low;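 active = B-score over 3 SD under the library average, and starting fluorescence ratio not unusually high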;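 note: choline stimulus applied at its EC90 after an EC20 pre-addition; B-score computed on integrated fluorescence ratio after choline addition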
Cl transport mod – KCC2 cotransporter modulators, thallium flux, primary screen, cell-based, HEK293 KCC2, FluoZin-2 fluorescence, MLSMR | Solute carrier family 12 member 5 (Homo sapiens), Q9H2X9 | KCC2 cells, thallium flux FluoZin-2 fluorescence | B-score of Tl+ flux slope (higher = more flux/activation; lower = inhibition) at 10 µM | 190,000 compounds, 2.2% hits | AID 1456, 2008;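 active = thallium flux slope and its plate-corrected score both differing from the plate sample mean at a set confidence after two filtering rounds, in either direction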;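 note: slope of fluorescence scaled to starting intensity during 10 to 20 s after thallium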
Rad51 HR inh – human RAD51 strand exchange inhibitors, primary screen, biochemical, fluorescence. hRad51 DNA strand exchange, fluorescence dequenching. DNA repair protein RAD51 homolog 1 (Homo sapiens), Q06609. inhibition, % at 10 µM. 200,000 compounds, 0.085% hits. AID 1385, 2008;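 active = inhibition above 40% at the single screening dose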
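System: hRad51 filaments on single-stranded DNA; reagent: Fluorescein- and BHQ1-tagged 47-mer duplex; compound dosing: one concentration, 10 µM final; timing: filaments 15 min 37 °C, then compound 30 min; measured by: fluorescein emission 520 nm, excitation 485 nm; benchmarks: per-plate controls and blanks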
CHT PAM – CHT positive allosteric modulators, primary screen, cell-based, membrane potential dye, choline EC20; AID 488977, 2010; CHT-expressing cells; active compounds read high; LV-AA mutant CHT in HEK293 cells; High affinity choline transporter 1 (Homo sapiens), Q9GZV3; B-score at 10 µM; 310,000 compounds, 0.49% hits;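 active = initial fluorescence not abnormally high and integrated response B-score, plate-corrected, over 3 SD above library mean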
KCC2 secondary – KCC2 modulators in sodium-free buffer, confirmation, cell-based, HEK293 KCC2, thallium flux, secondary assay. shares compounds with Cl transport mod. FluoZin2 fluorescence; active compounds read high. normalised thallium flux (F/F0 slope) at 10 µM. 3,700 compounds, 15% hits. AID 1713, 2009;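 active = thallium flux slope above the same plate's solvent-only control mean plus 3 SD; inconclusive = the two replicate wells disagree; inactive = no significant difference from solvent-only control wells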
KCC2 bumet counter – thallium flux persisting under bumetanide in KCC2 cells, confirmation, counter-screen for KCC2 modulator project, cell-based, HEK293 KCC2, FluoZin2, secondary assay 3; AID 1714, 2009; HEK293-KCC2 + bumetanide/ouabain; active compounds read high; shares compounds with Cl transport mod; 3,700 compounds, 49% hits; normalized thallium flux at 10 µM;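 active = thallium entry rate above the same plate's blocked-transporter control wells by more than 3 SD; inconclusive = the two repeat wells disagree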;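 note: raw slope of fluorescence over initial fluorescence between 10 and 20 s after thallium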
KCC2 sec2 – KCC2 modulators without ouabain present, confirmation, cell-based, HEK293 KCC2, thallium flux, FluoZin2, secondary assay 2; shares compounds with Cl transport mod; thallium flux FluoZin2 fluorescence; actives lie on both sides; F/F0 rise rate, 10–20 s post-thallium; normalized thallium flux at 10 µM; 3,700 compounds, 23% hits; AID 1715, 2009;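 active = thallium flux slope more than 3 SD above or below the plate's solvent-only control mean, mostly below; inconclusive = the two repeat wells disagreed; inactive = no significant shift from solvent-only controls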
HEK293 Tl flux – thallium flux modulation in parental HEK cells, confirmation, counter-screen for KCC2 modulator project, cell-based, counterscreen 1; shares compounds with Cl transport mod; HEK293 parental cells, thallium flux FluoZin2, ouabain; baseline-ratio fluorescence slope, 10–20 s after thallium; thallium flux rate (normalised fluorescence) at 10 µM; 3,700 compounds, 46% hits; AID 1716, 2009;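 active = thallium flux rate significantly above the same plate's solvent-only control wells, beyond their mean plus 3 SD; inconclusive = the two replicate wells gave conflicting results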
KCC2 retest ouab – KCC2 inhibitors and activators, ouabain retest, confirmation, HEK-KCC2 cells; 3,700 compounds, 48% hits; HEK293-KCC2, thallium flux FluoZin2 fluorescence; bidirectional: low = inhibitor, high = activator; shares compounds with Cl transport mod; raw Tl+ flux slope (below DMSO = inhibition, above = activation) at 10 µM; AID 1717, 2009;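 active = thallium flux slope beyond 3 SD from same-plate DMSO control mean in most replicates, usually higher, sometimes lower; inconclusive = repeat tests gave conflicting results; inactive = no significant difference from controls in most replicates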;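 note: slope of initial-normalized fluorescence between seconds 10 and 20 after thallium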
HEK counter2 – native HEK Tl+ uptake effects, second counter-screen – HEK cells, counterscreen 2, counter-screen for KCC2 modulator project, confirmation; shares compounds with Cl transport mod; HEK293 parental, thallium flux FluoZin-2 fluorescence slope; thallium flux slope at 10 µM; 3,700 compounds, 33% hits; AID 1718, 2009;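 active = thallium flux slope above the same plate's solvent-control mean plus 3 SD in both duplicate wells; inconclusive = duplicate wells that disagreed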;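 note: run without ouabain in cells lacking the KCC2 cotransporter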
Of the large screens only hits and unclear results are named; the others gave an inactive call (follow-up assays come after a bar, where shown). Sampled rows, rich in hits. Any-hit rate of the full collection: about 2.6%.

CC1CCCC(C)N1/N=C/c1ccc(N(C)C)cc1 (stereo not drawn)	none
COc1ccc(OC)c(-n2nnnc2SCC(=O)NCCc2ccccc2)c1	none (no result: Cl transport mod, Rad51 HR inh) | KCC2 secondary inactive | KCC2 bumet counter inactive | KCC2 sec2 inconclusive | HEK293 Tl flux inactive | KCC2 retest ouab inactive | HEK counter2 inactive
CC(=O)Nc1ccc(Cc2nc3c([nH]2)c(=O)n(C)c(=O)n3C)cc1	none
Cc1onc(-c2c(F)cccc2Cl)c1C(=O)NCc1ccccn1	Cl transport mod -4.9 | KCC2 secondary inconclusive | KCC2 bumet counter inconclusive | KCC2 sec2 inconclusive | HEK293 Tl flux inactive | KCC2 retest ouab inactive | HEK counter2 inactive
Cc1csc2nc(O)c(C(=O)NC3CCCCC3C)c(=O)n12 (stereo not drawn)	none (no result: Cl transport mod, Rad51 HR inh)
O=C(Cc1csc(-c2ccccc2)n1)NCc1cccs1	Cl transport mod -4.6 | KCC2 secondary inactive | KCC2 bumet counter inactive | KCC2 sec2 inconclusive | HEK293 Tl flux inconclusive | KCC2 retest ouab 0.013 | HEK counter2 inactive
N#Cc1c(NC(=O)c2ccccc2Cl)n(Cc2ccccc2)c2nc3ccccc3nc12	Cl transport mod -4.6 | KCC2 secondary inactive | KCC2 bumet counter inactive | KCC2 sec2 inactive | HEK293 Tl flux 0.0051 | KCC2 retest ouab 0.014 | HEK counter2 inactive
CCCn1nnc(NC(=O)c2ccc(F)cc2)n1	Cl transport mod -4.1 | KCC2 secondary inconclusive | KCC2 bumet counter inconclusive | KCC2 sec2 inactive | HEK293 Tl flux inactive | KCC2 retest ouab inactive | HEK counter2 inactive
O=[N+]([O-])c1cccc(/C=N/n2c(COc3ccccc3)n[nH]c2=S)c1	Cl transport mod 59.1 | KCC2 secondary inactive | KCC2 bumet counter 0.15 | KCC2 sec2 inactive | HEK293 Tl flux 0.0193 | KCC2 retest ouab 0.0589 | HEK counter2 0.0122
COc1ccccc1C(=O)Nc1c2c(nn1-c1cccc(C)c1C)CS(=O)C2 (stereo not drawn)	Cl transport mod 6.7 (no result: Rad51 HR inh) | KCC2 secondary inactive | KCC2 bumet counter inactive | KCC2 sec2 inactive | HEK293 Tl flux inconclusive | KCC2 retest ouab inactive | HEK counter2 inactive
Cc1onc(-c2ccccc2Cl)c1C(=O)NC(=S)Nc1ccc(C(C)C)cc1	Cl transport mod 9.9 | KCC2 secondary inactive | KCC2 bumet counter 0.013 | KCC2 sec2 inactive | HEK293 Tl flux 0.014 | KCC2 retest ouab inconclusive | HEK counter2 0.013
CC(C)c1ccc(NC(=O)c2cnn(-c3ccccc3)c2NC(=O)c2ccco2)cc1	Cl transport mod -3.7 | KCC2 secondary inactive | KCC2 bumet counter inconclusive | KCC2 sec2 0.026 | HEK293 Tl flux inactive | KCC2 retest ouab inconclusive | HEK counter2 inactive
COCCNC(=S)N/N=C(\C)c1cccc(C(F)(F)F)c1	Cl transport mod 5.79 | KCC2 secondary inactive | KCC2 bumet counter 0.02 | KCC2 sec2 inactive | HEK293 Tl flux 0.0124 | KCC2 retest ouab inactive | HEK counter2 0.0149
CCOC(=O)Nc1ccc(C(=O)c2ccncc2)cc1	none (no result: Cl transport mod, Rad51 HR inh)
COc1ccccc1/C=N/NC(=O)c1nnn(-c2nonc2N)c1-c1cccs1	none (no result: Cl transport mod, Rad51 HR inh)
Cc1c(C)n(CCc2ccccc2)c2ncnc(NCCCN(C)C)c12	none (no result: Cl transport mod, Rad51 HR inh)
O=C(Cn1nnc(-c2ccccc2-n2cnnn2)n1)NCc1ccccc1	Cl transport mod -4 | KCC2 secondary inactive | KCC2 bumet counter inactive | KCC2 sec2 inconclusive | HEK293 Tl flux inactive | KCC2 retest ouab inactive | HEK counter2 inactive
CCOc1cc(-c2noc(CCCC(N)=O)n2)cc(Br)c1OC	Cl transport mod 4.5 | KCC2 secondary inactive | KCC2 bumet counter inconclusive | KCC2 sec2 inactive | HEK293 Tl flux inactive | KCC2 retest ouab inactive | HEK counter2 inactive
CCOC(=O)c1c(-c2ccccc2)csc1NC(=O)/C(C#N)=C/c1ccc(O)c(OC)c1	Cl transport mod 5.2 | KCC2 secondary inactive | KCC2 bumet counter 0.011 | KCC2 sec2 inactive | HEK293 Tl flux 0.0095 | KCC2 retest ouab inactive | HEK counter2 inactive
Cc1onc(-c2ccccc2Cl)c1C(=O)NC(=S)Nc1ccccc1F	Cl transport mod 54 | KCC2 secondary 0.015 | KCC2 bumet counter 0.099 | KCC2 sec2 inactive | HEK293 Tl flux 0.044 | KCC2 retest ouab 0.041 | HEK counter2 0.013
COc1cccc(C(=O)NNC(=O)c2ccccc2-n2cccc2)c1	none
O=C(CSc1nnc(-c2c[nH]c3ccccc23)o1)N1CCCCC1	Cl transport mod -3.1 | KCC2 secondary inactive | KCC2 bumet counter inconclusive | KCC2 sec2 0.029 | HEK293 Tl flux inactive | KCC2 retest ouab 0.021 | HEK counter2 inactive
Cc1c(N=Nc2ccc(O)cc2)c(=O)n(-c2ccccc2)n1C	none
O=C(NCCOc1ccccc1F)c1cccc(S(=O)(=O)N2CCN(c3ccccc3)CC2)c1	none (no result: Cl transport mod, Rad51 HR inh)
COc1cc(SC)ccc1C(=O)OCC(=O)NC1CCCCC1	none
COCCN(Cc1cc2cc3c(cc2nc1Cl)OCO3)C(C)=O	none
Clc1ccccc1CSC1=NCCCN1	none (no result: Cl transport mod) | KCC2 secondary inactive | KCC2 bumet counter inactive | KCC2 sec2 inactive | HEK293 Tl flux inactive | KCC2 retest ouab inactive | HEK counter2 inactive
C/C(=N\NC(=S)Nc1cc(S(=O)(=O)N2CCOCC2)ccc1Cl)c1ccccc1F	Cl transport mod 6.9 | KCC2 secondary inconclusive | KCC2 bumet counter 0.025 | KCC2 sec2 inactive | HEK293 Tl flux 0.015 | KCC2 retest ouab 0.044 | HEK counter2 inactive
COc1ccc(S(=O)(=O)N2CCNC(=O)CC2)cc1	none (no result: Cl transport mod, Rad51 HR inh)

Bioassay records as filed in PubChem.
